Experimental data: ChEMBL document CHEMBL2086328, “¹⁸F-labeled 2-phenylquinoxaline derivatives as potential positron emission tomography probes for in vivo imaging of β-amyloid plaques” (Eur J Med Chem, 2012)

Columns and labels:
Intestine [1] = experiment: Biodistribution in ICR mouse intestine at 370 kBq, iv after 10 mins by gamma counting; type: ADME, organism-based; settings: in vivo
Outline: (§1)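 Male ICR mice (five weeks, 20–22 g), tail-vein injection of 18F tracer in 0.1 mL saline with 10% EtOH. Killed by decapitation at set times, n = 5 per time point. Organs removed, weighed and gamma-counted; %ID/g wet tissue from comparison with diluted aliquots of injected dose; mean ± SD.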

Bone [2] = experiment: Biodistribution in ICR mouse bone at 370 kBq, iv after 2 mins by gamma counting; type: ADME, organism-based, Bone element; settings: in vivo; outline: as §1
Blood [3] = experiment: Biodistribution in ICR mouse blood at 370 kBq, iv after 30 mins by gamma counting; type: ADME, organism-based; settings: in vivo, 0.5 h; outline: as §1
Lung [4] = experiment: Biodistribution in ICR mouse lung at 370 kBq, iv after 2 mins by gamma counting; type: ADME, organism-based; settings: in vivo; outline: as §1
Heart [5] = experiment: Biodistribution in ICR mouse heart at 370 kBq, iv after 2 mins by gamma counting; type: ADME, organism-based; settings: in vivo; outline: as §1
Spleen [6] = experiment: Biodistribution in ICR mouse spleen at 370 kBq, iv after 30 mins by gamma counting; type: ADME, organism-based; settings: in vivo, 0.5 h; outline: as §1
Brain [7] = experiment: Biodistribution in ICR mouse brain at 370 kBq, iv after 10 mins by gamma counting; type: ADME, organism-based; settings: in vivo; outline: as §1
Kidney [8] = experiment: Biodistribution in ICR mouse kidney at 370 kBq, iv after 30 mins by gamma counting; type: ADME, organism-based; settings: in vivo, 0.5 h; outline: as §1
Blood [9] = experiment: Biodistribution in ICR mouse blood at 370 kBq, iv after 2 mins by gamma counting; type: ADME, organism-based; settings: in vivo; outline: as §1
Lung [10] = experiment: Biodistribution in ICR mouse lung at 370 kBq, iv after 10 mins by gamma counting; type: ADME, organism-based; settings: in vivo; outline: as §1
Intestine [11] = experiment: Biodistribution in ICR mouse intestine at 370 kBq, iv after 60 mins by gamma counting; type: ADME, organism-based; settings: in vivo, 1 h; outline: as §1
Liver [12] = experiment: Biodistribution in ICR mouse liver at 370 kBq, iv after 30 mins by gamma counting; type: ADME, organism-based; settings: in vivo, 0.5 h; outline: as §1
Brain [13] = experiment: Biodistribution in ICR mouse brain at 370 kBq, iv after 2 mins by gamma counting; type: ADME, organism-based; settings: in vivo; outline: as §1
Kidney [14] = experiment: Biodistribution in ICR mouse kidney at 370 kBq, iv after 60 mins by gamma counting; type: ADME, organism-based; settings: in vivo, 1 h; outline: as §1
Stomach [15] = experiment: Biodistribution in ICR mouse stomach at 370 kBq, iv after 60 mins by gamma counting; type: ADME, organism-based; settings: in vivo, 1 h; outline: as §1
Stomach [16] = experiment: Biodistribution in ICR mouse stomach at 370 kBq, iv after 2 mins by gamma counting; type: ADME, organism-based; settings: in vivo; outline: as §1
Liver [17] = experiment: Biodistribution in ICR mouse liver at 370 kBq, iv after 60 mins by gamma counting; type: ADME, organism-based; settings: in vivo, 1 h; outline: as §1
Brain [18] = experiment: Biodistribution in ICR mouse brain at 370 kBq, iv after 60 mins by gamma counting; type: ADME, organism-based; settings: in vivo, 1 h; outline: as §1
Brain [19] = experiment: Ratio of drug level in ICR mouse brain after 2 mins to ICR mouse brain after 60 mins at 370 kBq, iv; type: ADME, organism-based; settings: in vivo
Outline: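 Same intravenous study in ICR mice (370 kBq 18F tracer in saline/10% EtOH, n = 5 per time point). Ratio is brain %ID/g at 2 min divided by brain %ID/g at 60 min post-injection.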

Stomach [20] = experiment: Biodistribution in ICR mouse stomach at 370 kBq, iv after 30 mins by gamma counting; type: ADME, organism-based; settings: in vivo, 0.5 h; outline: as §1
Bone [21] = experiment: Biodistribution in ICR mouse bone at 370 kBq, iv after 60 mins by gamma counting; type: ADME, organism-based, Bone element; settings: in vivo, 1 h; outline: as §1
[22] = Lipophilicity, log D of the compound; type: physicochemical; settings: octanol/water
Outline: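 18F tracer (740 kBq) in 3 g n-octanol plus 3 g PBS (0.05 M, pH 7.4). Vortexed 3 min at room temperature, centrifuged 5 min at 3000 rpm; weighed samples from octanol and buffer layers counted.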

Heart [23] = experiment: Biodistribution in ICR mouse heart at 370 kBq, iv after 10 mins by gamma counting; type: ADME, organism-based; settings: in vivo; outline: as §1
Blood [24] = experiment: Biodistribution in ICR mouse blood at 370 kBq, iv after 10 mins by gamma counting; type: ADME, organism-based; settings: in vivo; outline: as §1
Spleen [25] = experiment: Biodistribution in ICR mouse spleen at 370 kBq, iv after 2 mins by gamma counting; type: ADME, organism-based; settings: in vivo; outline: as §1
Bone [26] = experiment: Biodistribution in ICR mouse bone at 370 kBq, iv after 30 mins by gamma counting; type: ADME, organism-based, Bone element; settings: in vivo, 0.5 h; outline: as §1
Blood [27] = experiment: Biodistribution in ICR mouse blood at 370 kBq, iv after 60 mins by gamma counting; type: ADME, organism-based; settings: in vivo, 1 h; outline: as §1
Brain [28] = experiment: Biodistribution in ICR mouse brain at 370 kBq, iv after 30 mins by gamma counting; type: ADME, organism-based; settings: in vivo, 0.5 h; outline: as §1
Lung [29] = experiment: Biodistribution in ICR mouse lung at 370 kBq, iv after 60 mins by gamma counting; type: ADME, organism-based; settings: in vivo, 1 h; outline: as §1
Heart [30] = experiment: Biodistribution in ICR mouse heart at 370 kBq, iv after 60 mins by gamma counting; type: ADME, organism-based; settings: in vivo, 1 h; outline: as §1
Intestine [31] = experiment: Biodistribution in ICR mouse intestine at 370 kBq, iv after 30 mins by gamma counting; type: ADME, organism-based; settings: in vivo, 0.5 h; outline: as §1
Bone [32] = experiment: Biodistribution in ICR mouse bone at 370 kBq, iv after 10 mins by gamma counting; type: ADME, organism-based, Bone element; settings: in vivo; outline: as §1
Intestine [33] = experiment: Biodistribution in ICR mouse intestine at 370 kBq, iv after 2 mins by gamma counting; type: ADME, organism-based; settings: in vivo; outline: as §1
Lung [34] = experiment: Biodistribution in ICR mouse lung at 370 kBq, iv after 30 mins by gamma counting; type: ADME, organism-based; settings: in vivo, 0.5 h; outline: as §1
Liver [35] = experiment: Biodistribution in ICR mouse liver at 370 kBq, iv after 2 mins by gamma counting; type: ADME, organism-based; settings: in vivo; outline: as §1
Kidney [36] = experiment: Biodistribution in ICR mouse kidney at 370 kBq, iv after 10 mins by gamma counting; type: ADME, organism-based; settings: in vivo; outline: as §1
Stomach [37] = experiment: Biodistribution in ICR mouse stomach at 370 kBq, iv after 10 mins by gamma counting; type: ADME, organism-based; settings: in vivo; outline: as §1
Spleen [38] = experiment: Biodistribution in ICR mouse spleen at 370 kBq, iv after 10 mins by gamma counting; type: ADME, organism-based; settings: in vivo; outline: as §1
Liver [39] = experiment: Biodistribution in ICR mouse liver at 370 kBq, iv after 10 mins by gamma counting; type: ADME, organism-based; settings: in vivo; outline: as §1
Spleen [40] = experiment: Biodistribution in ICR mouse spleen at 370 kBq, iv after 60 mins by gamma counting; type: ADME, organism-based; settings: in vivo, 1 h; outline: as §1
Heart [41] = experiment: Biodistribution in ICR mouse heart at 370 kBq, iv after 30 mins by gamma counting; type: ADME, organism-based; settings: in vivo, 0.5 h; outline: as §1
Kidney [42] = experiment: Biodistribution in ICR mouse kidney at 370 kBq, iv after 2 mins by gamma counting; type: ADME, organism-based; settings: in vivo; outline: as §1
[43] = Binding affinity to beta-amyloid
[44] = Displacement of [125I]IMPY from amyloid beta (1 to 42) after 2 hrs by gamma counting
Outline: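 Competition binding against [125I]IMPY (radiochemical purity >95%) on Aβ1-42 aggregates with 1% BSA solution; inhibitor 10^-4–10^-9.5 M; 37 °C, 2 h. Free and bound separated by vacuum filtration on GF/B filters, three PBS washes (0.02 M, pH 7.4, room temperature); filters gamma-counted. Three repeats; IC50 fitted, Ki from Cheng–Prusoff.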

`CNc1ccc2nc(-c3ccc(OCCOCCOCC[18F])cc3)cnc2c1` showed a Drug uptake (Intestine [1]) of 12.26 %ID, a Drug uptake (Bone [2]) of 1.49 % ID/g and a Drug uptake (Blood [3]) of 2.38 % ID/g. The Drug uptake (Lung [4]) was 4.07 % ID/g, the Drug uptake (Heart [5]) was 3.21 % ID/g and the Drug uptake (Spleen [6]) was 1.21 % ID/g. The Drug uptake (Brain [7]) was 1.44 % ID/g, the Drug uptake (Kidney [8]) was 3.27 % ID/g and the Drug uptake (Blood [9]) was 5.51 % ID/g. For the same molecule, the Drug uptake (Lung [10]) was 2.4 % ID/g, the Drug uptake (Intestine [11]) was 39.02 %ID and the Drug uptake (Liver [12]) was 7.9 % ID/g. It also gave a Drug uptake (Brain [13]) of 2.49 % ID/g, a Drug uptake (Kidney [14]) of 1.65 % ID/g and a Drug uptake (Stomach [15]) of 6.53 %ID. The Drug uptake (Stomach [16]) was 1.55 %ID, the Drug uptake (Liver [17]) was 4.89 % ID/g and the Drug uptake (Brain [18]) was 0.64 % ID/g. The Ratio (Brain [19]) was 3.89, the Drug uptake (Stomach [20]) was 3.21 %ID and the Drug uptake (Bone [21]) was 1.78 % ID/g. For the same molecule, the logD [22] was 2.79, the Drug uptake (Heart [23]) was 1.76 % ID/g and the Drug uptake (Blood [24]) was 3.32 % ID/g. For the same molecule, the Drug uptake (Spleen [25]) was 2.07 % ID/g, the Drug uptake (Bone [26]) was 1.12 % ID/g and the Drug uptake (Blood [27]) was 1.54 % ID/g. The Drug uptake (Brain [28]) was 0.83 % ID/g, the Drug uptake (Lung [29]) was 1.15 % ID/g and the Drug uptake (Heart [30]) was 1.03 % ID/g. It also gave a Drug uptake (Intestine [31]) of 32.83 %ID, a Drug uptake (Bone [32]) of 1 % ID/g and a Drug uptake (Intestine [33]) of 6.06 %ID. It also gave a Drug uptake (Lung [34]) of 1.76 % ID/g, a Drug uptake (Liver [35]) of 14.18 % ID/g and a Drug uptake (Kidney [36]) of 3.91 % ID/g. For the same molecule, the Drug uptake (Stomach [37]) was 2.81 %ID, the Drug uptake (Spleen [38]) was 1.65 % ID/g and the Drug uptake (Liver [39]) was 14.09 % ID/g. It also gave a Drug uptake (Spleen [40]) of 0.94 % ID/g, a Drug uptake (Heart [41]) of 1.19 % ID/g and a Drug uptake (Kidney [42]) of 5.52 % ID/g.
`[11CH3]Nc1ccc(-c2nc3ccc(O)cc3s2)cn1` gave a Ki [43] of 1.7 nM.
In the case of `CNc1ccc(/C=C/c2ccc(OCCOCCOCC[18F])cc2)cc1` [FLORBETABEN F18], the Ki [43] is reported as 2.22 nM.
With `CNc1ccc(/C=C/c2ccc(OCCOCCOCC[18F])nc2)cc1` [FLORBETAPIR F 18] the Ki [44] was 2.9 nM, the Drug uptake (Brain [13]) was 7.33 % ID/g and the Ratio (Brain [19]) was 3.9. For the same molecule, the logD [22] was 2.41 and the Ki [43] was 2.87 nM.
